Screening data: PubChem BioAssay, Broad Institute
Cneo AK release: Cryptococcus neoformans lysis via adenylate kinase release; C. neoformans lysis, adenylate kinase release luminescence, 4 h; normalised: neutral wells 0, clomiphene wells 100; lysis activity, % at 15 µM; 360,000 compounds, 0.2% hits;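 active = mean lysis activity across replicates of at least 80%, whatever share of replicates individually reach that level; inactive = mean lysis activity below 80%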
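Material: C. neoformans cells; Schedule: 4 h static compound exposure, 37 °C, read 1 h post-reagent; Measured by: adenylate kinase release luminescence; Read-out: signal increase indicating cell lysis; Controls: Clomiphene as positive lysis control.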
Rtt109 Vps75: C. albicans Rtt109 histone acetyltransferase inhibition. Q5AAJ8. AID 540336. inhibition, % at 34.9 µM. 330,000 compounds, 0.16% hits. purified Rtt109/Vps75, ThioGlo CoA-SH fluorescence, 4 h;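 active = inhibition of at least 50% in every replicate; inconclusive = best replicate reaches 50% inhibition but some replicates fall short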
Target sequence (Q5AAJ8 whole entry, looked up): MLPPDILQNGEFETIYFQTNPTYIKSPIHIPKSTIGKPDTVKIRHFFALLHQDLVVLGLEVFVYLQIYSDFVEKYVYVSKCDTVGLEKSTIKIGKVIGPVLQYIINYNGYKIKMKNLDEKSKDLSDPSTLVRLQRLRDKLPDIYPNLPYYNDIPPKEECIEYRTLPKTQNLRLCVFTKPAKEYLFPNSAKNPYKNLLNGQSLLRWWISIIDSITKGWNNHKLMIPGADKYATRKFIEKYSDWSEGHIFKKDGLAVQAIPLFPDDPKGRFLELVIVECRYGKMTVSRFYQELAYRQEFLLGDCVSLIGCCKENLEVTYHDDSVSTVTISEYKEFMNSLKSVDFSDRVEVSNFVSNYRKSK
GSIS activator: primary screen for activators of insulin secretion dependent on glucose, INS-1E cells, GLuc reporter luminescence. INS-1E GLuc reporter insulin secretion, 2-3 h. activation, % at 16.6 µM. 370,000 compounds, 0.61% hits. AID 743287;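 active = lowest replicate activation of at least 40%, so every replicate reaches that level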;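 also: 0% = median of neutral control wells and 100% = median of IBMX positive control wells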
dFosB act-1: activators of mouse delta FosB homodimer; AID 493131; purified delta FosB, TAMRA-CDK5 oligo fluorescence polarization; percent of positive-control signal above neutral wells; 340,000 compounds, 0.99% hits; P13346; activation, % at 25 µM;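 active = mean activation above about 17%, with every replicate also reaching it, limit read from the data, passing the limit was not always enough; inconclusive = only one of the two conditions met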
Target sequence (P13346 whole entry, looked up): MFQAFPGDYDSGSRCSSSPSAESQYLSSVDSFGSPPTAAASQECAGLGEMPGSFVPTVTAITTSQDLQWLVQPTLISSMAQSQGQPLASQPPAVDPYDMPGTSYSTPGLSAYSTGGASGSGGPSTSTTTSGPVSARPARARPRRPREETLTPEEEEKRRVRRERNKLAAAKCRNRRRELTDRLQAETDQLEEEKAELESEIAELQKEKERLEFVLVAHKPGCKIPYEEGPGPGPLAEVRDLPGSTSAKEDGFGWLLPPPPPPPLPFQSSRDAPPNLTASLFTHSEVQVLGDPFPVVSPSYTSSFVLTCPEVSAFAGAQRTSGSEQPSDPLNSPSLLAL
Env fusion inh: inhibitors of HIV Env-mediated cell fusion; HeLa-JRFL Env/CEM21 cell fusion, luciferase; 360,000 compounds, 1.1% hits; inhibition, % at 12.3 µM;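 active = mean replicate inhibition score of at least 50 and every replicate individually at or above 50; inconclusive = only one of the two criteria met; inactive = mean below 50 and not all replicates reaching 50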;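 also: 0% = plate neutral controls and 100% = maraviroc near 300 nM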
miR122 inh: blocks miR-122 activity in Huh7 sensor cells. Huh7 miR-122 Renilla luciferase sensor, 48 h; neutral wells = 0, positive control = 100. activation (reporter increase), % at 12.5 µM. 340,000 compounds, 0.3% hits;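 active = mean replicate activation score at least 90 and every replicate individually at or above 90; inconclusive = only one of the two criteria met; inactive = neither criterion met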;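 also: higher luciferase means less miR-122 activity so hits act as miR-122 inhibitors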
dFosB act-2: enhances mouse delta FosB homodimer binding to DNA | AID 588690 | 2,400 tested, under 10 active | activation, % at 24.9 µM | purified delta FosB, TAMRA-CDK5 oligo fluorescence polarization; normalised: neutral wells 0, positive control 100 | shares compounds with dFosB act-1;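 active = highest replicate activation at or above 34% and every replicate reaching that threshold; inconclusive = meets only one of the two criteria; inactive = meets neither criterion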;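 also: higher polarization means more probe DNA bound by delta FosB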
Numbers without * were called inactive; ? = inconclusive; · = not tested or not shown; [ ] = another dose, or the depositor's remark. Rows were chosen to be rich in hits. Some 2.4% of all compounds tested hit in one or more screens of this group.

SMILES | Cneo AK release | Rtt109 Vps75 | GSIS activator | dFosB act-1 | Env fusion inh | miR122 inh | dFosB act-2
C[C@@H]1CCCCO[C@@H](CN(C)C)[C@H](C)CN([C@@H](C)CO)C(=O)c2cc(NS(=O)(=O)c3cccs3)ccc2O1 | 2 | · | 11 | · | -8[16.7 µM] | -8[16.7 µM] | ·
COC(=O)c1nn(-c2ccc(OC)cc2)c(=O)cc1Oc1ccccc1 | 2 | -1 | · | -1 | 1 | -3 | ·
CC(=O)c1ccc(NC(=O)Cn2cnc(S(=O)(=O)N3CCC(C)CC3)c2)cc1 | 2 | 8 | 2 | 35* | -1 | -4 | -2
O=C(CC1c2ccccc2Oc2ccccc21)Nc1ccccc1F | 3 | 0 | -18 | 12 | · | 1 | ·
COc1cccc(/C=N/NC(=O)Cn2ccnc2C)c1 | · | 1 | 2 | 0 | 11 | · | ·
O=C(NNc1ccccc1[N+](=O)[O-])Nc1ccc(Cl)c(Cl)c1 | · | -17 | · | 29* | 52 | · | 5
O=C(CSc1nc2ccc(Cl)cc2[nH]1)NC1CCCc2ccccc21 (configuration not stated) | · | -7 | -5 | 19* | 8 | · | 5
COCC(=O)N1CC2(CCN(C(=O)NC(C)C)CC2)c2c(n(C)c3cc(OC)ccc23)[C@H]1CO | · | · | 12 | · | · | · | ·
O=C(NCCC1=CCCCC1)C1CCC(CNc2nc(=S)[nH]c3ccccc23)CC1 (configuration not stated) | -2 | -2 | -12 | 23* | -26 | 0 | 2
O=C(COc1ccc(Cl)cc1)Nc1ccc2oc(-c3ccncc3)nc2c1 | 1 | -3 | · | 37* | · | 2 | -1
CN(C(=O)COC(=O)c1ccccc1OCc1ccc(Cl)cc1)c1c(N)n(Cc2ccccc2)c(=O)[nH]c1=O | -2 | -5 | 7 | 34* | -147 | 0 | 2
CC(=O)Nc1ccc2c(c1)CC(=O)N(C)C[C@@H](C)[C@@H](CN(C)C)O2 | · | · | 15 | · | · | · | ·
C=CCN1Cc2ccccc2C[C@@]2(COC(c3ccc(OCCCO)cc3)=N2)C1=O | 3 | · | · | · | -20[16.7 µM] | · | ·
CCc1cccc2c(C(=O)CN3C(=O)NC4(CCCCCC4)C3=O)c[nH]c12 | -5 | 6 | -29 | -13 | · | 42 | ·
CC(=O)Nc1ccc(S(=O)(=O)NCC(=O)NCCc2ccc(S(N)(=O)=O)cc2)cc1 | 4 | -1 | 22 | -8 | 7 | 10 | ·
CCOC(=O)c1ccc(NC(=O)CSc2nc(N3CCOCC3)nc(N3CCOCC3)n2)cc1 | 2 | -3 | -1 | 24* | 13 | 3 | 2
O=c1nccc(N/N=C/c2ccccc2O)[nH]1 | · | 0 | 16 | 1 | 18 | · | ·
S=c1nc(-c2ccc(Br)cc2)[nH]c2ccccc12 | -8 | -1 | -9 | 45* | 6 | 5 | -1
CCOC(=O)c1c(C)[nH]c(C(=O)OC(C)C(=O)NC2CCCCC2C)c1C (configuration not stated) | 1 | 1 | -5 | 49* | · | · | 4
O=C([C@H]1[C@H](CO)[C@H]2Cn3c(cccc3=O)[C@@H]1N2Cc1cccc(Cl)c1)N1CCCCC1 | -3 | · | 5 | · | · | 6[16.7 µM] | ·
CCS(=O)(=O)N[C@H]1C=C[C@@H](CC(=O)N2CCCCC2)O[C@H]1CO | 1 | · | · | · | 12[16.7 µM] | -7[16.7 µM] | ·
O=C(Nc1ccc(-c2ccc3nncn3n2)cc1)c1ccc(Br)o1 | · | -11 | 19 | 54* | -6 | · | 4
CCN(CC)CCNC(=O)c1c(O)c2cc(OC)c(OC)cc2[nH]c1=O | -1 | 3 | · | 24* | -33 | 7 | 10
CSc1ccc(CNc2nc3ccccc3n3cnnc23)cc1 | · | -11 | 13 | 26* | -6 | -3 | 4
CC(=O)Nc1ccc2c(c1)CC(=O)N(C)C[C@H](C)[C@H](CN(C)C(=O)OC(C)(C)C)O2 | · | · | 2 | · | · | · | ·
SMILES | Cneo AK release | Rtt109 Vps75 | GSIS activator | dFosB act-1 | Env fusion inh | miR122 inh | dFosB act-2
Cc1ccc(S(=O)(=O)c2nc(Nc3ccccc3N3CCOCC3)sc2Cl)cc1 | 4 | 7 | -12 | 22* | -6 | 5 | 3
C[C@@H]1CN([C@H](C)CO)C(=O)Cc2cc(NC(=O)Nc3cccc4ccccc34)ccc2O[C@H]1CN(C)Cc1ccc2c(c1)OCO2 | 2 | · | -28 | · | · | -11[16.7 µM] | ·
CCCC(=O)N1CC2(CN(C(C)=O)C2)c2c(n(C)c3cc(OC)ccc23)[C@@H]1CO | · | · | 43 | · | · | · | ·
CCCNC(=O)N1CC2(C1)[C@@H](c1ccccc1)[C@@H](CO)N2Cc1ccccn1 | · | · | -6 | · | · | · | ·
O=C(C[C@H]1CC[C@@H](NC(=O)C2CC2)[C@@H](CO)O1)NCC1CC1 | -2 | · | -3 | · | -3[16.7 µM] | · | ·
Cc1ccc2sc(N(CCN(C)C)C(=O)c3ccc4ccccc4c3)nc2c1C | 3 | 0 | -13 | 39* | 23 | · | 2
O=C(CSc1nnc(NC(=O)c2ccco2)s1)Nc1ccc(F)cc1F | -1 | -10 | 7 | 20* | · | 2 | 1
Cc1ccc(S(=O)(=O)N(C)C[C@@H]2Oc3cc(-c4cccc(F)c4)ccc3S(=O)(=O)N([C@@H](C)CO)C[C@@H]2C)cc1 | -6 | · | 3 | · | 31[16.7 µM] | -5[16.7 µM] | ·
Cn1cnnc1SC(C(=O)Nc1cc(Cl)cc(Cl)c1)c1ccccc1 (configuration not stated) | · | -7 | -14 | 20* | -52 | -14 | 12
COCC(=O)N(C)C[C@@H]1Oc2cc(C#CCN(C)C)ccc2S(=O)(=O)N([C@H](C)CO)C[C@H]1C | -4 | · | 14 | · | -6[16.7 µM] | -2[16.7 µM] | ·
Cc1c(NC(=O)c2cccc(NC(=O)COc3ccccc3)c2)c(=O)n(-c2ccccc2)n1C | 0 | 2 | 6 | -2 | 1 | -10 | ·
O=C(Nc1ccncc1)c1ccc2c(c1)C(=O)N(C1CCCCC1)C2=O | 3 | -35 | · | 26* | · | -6 | 6
CC(=O)c1cn(CC(=O)Nc2ccccc2F)c2ccccc12 | -2 | -17 | -3 | -1 | 3 | -8 | ·
C[C@@H]1CCCCO[C@H](CN(C)Cc2ccc(C(=O)Nc3ccccc3N)cc2)[C@H](C)CN([C@@H](C)CO)C(=O)c2cc(N(C)C)ccc2O1 | · | · | 18 | · | · | · | ·
NS(=O)(=O)c1ccc(CCNC(=O)CCCCCn2c(=S)[nH]c3ccc(Br)cc3c2=O)cc1 | · | -3 | 9 | 49* | 19 | · | 10
Cc1ccc(S(=O)(=O)N[C@@H]2C=C[C@H](CC(=O)NCc3ccccc3F)O[C@H]2CO)cc1 | -10 | · | 7 | · | -14[16.7 µM] | 3[16.7 µM] | ·
